Laboratory results taken from ChEMBL document CHEMBL4152378, “Discovery of a Branched Peptide That Recognizes the Rev Response Element (RRE) RNA and Blocks HIV-1 Replication” (J Med Chem, 2018).
Calls of active or inactive are those of the source. The rule behind the calls is not given here.

Assays:
[1] = Binding affinity to HIV1 rev response element 2B RNA by 2-AP based displacement assay; parameters: species or system Human immunodeficiency virus 1
Summary of the method: (§1)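 2-AP-labeled RRE IIB (0.1 μM) refolded at 95 °C 3 min, snap-cooled; titrated with peptide 0–20 μM in 10 mM potassium phosphate, 100 mM KCl, 1 mM MgCl2, 20 mM NaCl, pH 7.0; excitation 310 nm, emission decrease at 372 nm; Kd from Hill fit; at least duplicate, SD. Competition lines include 10-fold excess unlabeled RNA/DNA competitor.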

[2] = Binding affinity to HIV1 RRE RNA in HEK293T cells transfected with HIV1 CMV driven GagPol-RRE plasmid assessed as reduction in Rev-RRE dependent nuclear export by measuring intracellular p24 levels after 48 hrs by ELISA relative to control; type: cell-based; conditions: Human immunodeficiency virus 1, HEK-293T
[3] = Cytotoxicity against HEK293T cells assessed as reduction in cell viability after 48 hrs by MTT assay; type: cell-based, HEK-293T; conditions: human
Summary of the method: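 MTT run in parallel with the transfected HEK 293T reporter set-up; ~48 h post-transfection MTT (5 mg/mL stock in PBS) added, 4 h at 37 °C; solubilized overnight with 10% SDS/0.01 N HCl; absorbance 570 nm; mean ± SD.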

[4] = Binding affinity to HIV1 rev response element 2B RNA in presence of 10-fold excess RRE DNA by 2-AP based displacement assay; parameters: species or system Human immunodeficiency virus 1; summary of the method: as §1
[5] = Binding affinity to HIV1 rev response element 2B RNA in presence of 10-fold excess no bulge RRE RNA by 2-AP based displacement assay; parameters: species or system Human immunodeficiency virus 1; summary of the method: as §1
[6] = Binding affinity to HIV1 rev response element 2B RNA in presence of 10-fold excess TAR RNA by 2-AP based displacement assay; parameters: species or system Human immunodeficiency virus 1; summary of the method: as §1
[7] = tested on: Human immunodeficiency virus 1; assay: Binding affinity to [32P]-labeled HIV-rev response element 2B RNA assessed as protection of upper stem region from cleavage by RNase VI incubated for 10 mins up to 20 uM by autoradiography based nuclease protection assay
Summary of the method: (§2)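 5'-32P RRE IIB (10 nM) with 200 nM unlabeled RRE IIB refolded (95 °C 3 min, ice); incubated with peptide 0–20 μM on ice 4 h in 10 mM Tris pH 7, 100 mM KCl, 10 mM MgCl2; digested on ice with RNase V1 (0.002 U, 10 min) or RNase A (20 ng, 1 h); 12% denaturing PAGE, autoradiography.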

[8] = tested on: Human immunodeficiency virus 1; assay: Binding affinity to [32P]-labeled HIV-rev response element 2B RNA assessed as protection of internal loop region from cleavage by RNase A incubated for 1 hr up to 20 uM by autoradiography based nuclease protection assay; summary of the method: as §2
[9] = tested on: Human immunodeficiency virus 1; assay: Binding affinity to HIV1 RRE RNA in HEK293T cells transfected with HIV1 CMV driven GagPol-RRE plasmid assessed as reduction in Rev-RRE dependent nuclear export by measuring intracellular p24 levels at 70 uM after 48 hrs by ELISA relative to control; type: cell-based
Summary of the method: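 HEK 293T cells transfected with Rev and CMV-driven GagPol-RRE plasmids plus luciferase control; peptides added 5 h after transfection at 70 μM; cells lysed ~48 h post-transfection and intracellular p24 quantified by ELISA as percent inhibition.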

[10] = tested on: Human immunodeficiency virus 1; assay: Binding affinity to HIV1 234 nucleotide NL4-3 5'-RRE RNA assessed as protection of secondary Rev binding sites from cleavage by […] incubated for 1 hr by SHAPE analysis

Work on `N=C(N)N[C@@H]1C[C@H](C(=O)N[C@@H](Cc2ccc(O)cc2)C(N)=O)N(C(=O)CN(CCNC(=O)[C@H](CCCCNC(=O)c2cnccn2)NC(=O)[C@H](CCCCNC(=O)[C@H]2C[C@@H](N)CN2C(=O)CN(CCNC(=O)CN(CCN)C(=O)Cn2cnc3c(=O)[nH]c(N)nc32)C(=O)Cn2cnc3c(=O)[nH]c(N)nc32)NC(=O)[C@H]2C[C@@H](N)CN2C(=O)CN(CCNC(=O)CN(CCN)C(=O)Cn2cnc3c(=O)[nH]c(N)nc32)C(=O)Cn2cnc3c(=O)[nH]c(N)nc32)C(=O)Cn2cnc3c(=O)[nH]c(N)nc32)C1` yielded a Kd [1] of 0.88 µM, an IC50 [2] of 15.4 µM and a CC50 at 48 h [3] of 135 µM. For the same molecule, the Kd [4] was 0.99 µM, the Kd [5] was 2.04 µM and the Kd [6] was 3.09 µM. The Activity [7] was “Active”, the Activity [8] was “Active” and the inhibition [9] was greater than 50%. For the same molecule, the Activity [10] was “Active”.

For `N=C(N)N[C@@H]1C[C@H](C(=O)NCCCC[C@H](NC(=O)[C@H]2C[C@@H](NC(=N)N)CN2C(=O)[C@H]2C[C@@H](N)CN2C(=O)[C@H]2C[C@@H](NC(=N)N)CN2)C(=O)N2C[C@H](N)C[C@@H]2C(=O)N2C[C@H](N)C[C@@H]2C(=O)N[C@@H](CCCCNC(=O)c2ccc(B3OC(=O)c4cc(O)ccc4O3)cc2)C(=O)N[C@@H](Cc2ccc(O)cc2)C(N)=O)N(C(=O)[C@H]2C[C@@H](N)CN2C(=O)[C@H]2C[C@@H](NC(=N)N)CN2)C1`, the Kd [1] was 2.57 µM and the inhibition [9] was greater than 50%.
